Measured values: ChEMBL document CHEMBL4819156, “Synthesis of novel 1H-Pyrazolo[3,4-b]pyridine derivatives as DYRK 1A/1B inhibitors” (Bioorg Med Chem Lett, 2021)
Calls of active or inactive are those of the source. The rule behind the calls is not given here.

Experiments:
[1] = target: Dual specificity tyrosine-phosphorylation-regulated kinase 1B (Homo sapiens, UniProt Q9Y463); assay: Inhibition of DYRK1B (unknown origin)
[2] = target: Dual specificity tyrosine-phosphorylation-regulated kinase 1A (Homo sapiens, UniProt Q13627); assay: Inhibition of DYRK1A (unknown origin)
SW-620 [3] = assay: Anticancer activity against human SW-620 cells assessed dead cells at 5 uM measured after 10 days by Ethidium Homodimer-1 staining based 3D spheroid assay; assay type: functional, cell-based; conditions: time 10.0 day
In short: (§1)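 3D spheroids grown in poly-HEMA-coated U-bottom wells. Compound added at days 3, 5 and 7. Cells were stained with Hoechst33342 for nuclei, calcein AM for live cells and ethidium homodimer-1 for dead cells. Images were taken on day 10 at 50×.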

SW-620 [4] = assay: Cytotoxicity against human SW-620 cells assessed as reduction in cell viability; assay type: functional, cell-based
DLD-1 [5] = assay: Cytotoxicity against human DLD-1cells assessed as reduction in cell viability; assay type: functional, cell-based
LS174T = assay: Cytotoxicity against human LS174T cells assessed as reduction in cell viability; assay type: functional, cell-based
RKO = assay: Cytotoxicity against human RKO cells assessed as reduction in cell viability; assay type: functional, cell-based
SW480 [6] = assay: Cytotoxicity against human SW480 cells assessed as reduction in cell viability; assay type: functional, cell-based
SW-620 [7] = assay: Anticancer activity against human SW-620 cells assessed decrease in nuclei size at 5 uM measured after 10 days by Hoechst33342 staining based 3D spheroid assay; assay type: functional, cell-based; conditions: time 10.0 day; in short: as §1
HT-29 = assay: Cytotoxicity against human HT29 cells assessed as reduction in cell viability; assay type: functional, cell-based
COLO 205 = assay: Cytotoxicity against human COLO205 cells assessed as reduction in cell viability; assay type: functional, cell-based
SW480 [8] = assay: Anticancer activity against human SW480 cells assessed decrease in nuclei size at 5 uM measured after 10 days by Hoechst33342 staining based 3D spheroid assay; assay type: functional, cell-based; conditions: time 10.0 day; in short: as §1
HCT-15 = assay: Cytotoxicity against human HCT15 cells assessed as reduction in cell viability; assay type: functional, cell-based
SW480 [9] = assay: Anticancer activity against human SW480 cells assessed dead cells at 5 uM measured after 10 days by Ethidium Homodimer-1 staining based 3D spheroid assay; assay type: functional, cell-based; conditions: time 10.0 day; in short: as §1
LoVo = assay: Cytotoxicity against human LOVO cells assessed as reduction in cell viability; assay type: functional, cell-based
Colon cancer cell line = assay: Cytotoxicity against patient-derived human colon cancer organoids assessed as reduction of crypt size and disruption of intact organoid structure at 10 uM measured after 5 days by Celltiter-glo luminescent assay relative to control; assay type: functional, cell-based; conditions: time 5.0 day
SW-620 [10] = assay: Anticancer activity against human SW-620 cells assessed decrease in viable cells at 5 uM measured after 10 days by calcein AM staining based 3D spheroid assay; assay type: functional, cell-based; conditions: time 10.0 day; in short: as §1
HCT-116 [11] = assay: Cytotoxicity against human HCT116 cells assessed as reduction in cell viability; assay type: functional, cell-based
HCT-116 [12] = assay: Induction of autophagic cell death in human HCT-116 cells assessed as multi-vesicle formation; assay type: functional, cell-based
DLD-1 [13] = assay: Induction of autophagic cell death in human DLD-1 cells assessed as multi-vesicle formation; assay type: functional, cell-based
SW480 [14] = assay: Anticancer activity against human SW480 cells assessed decrease in viable cells at 5 uM measured after 10 days by calcein AM staining based 3D spheroid assay; assay type: functional, cell-based; conditions: time 10.0 day; in short: as §1

Sequence of Dual specificity tyrosine-phosphorylation-regulated kinase 1B (Q9Y463 whole entry): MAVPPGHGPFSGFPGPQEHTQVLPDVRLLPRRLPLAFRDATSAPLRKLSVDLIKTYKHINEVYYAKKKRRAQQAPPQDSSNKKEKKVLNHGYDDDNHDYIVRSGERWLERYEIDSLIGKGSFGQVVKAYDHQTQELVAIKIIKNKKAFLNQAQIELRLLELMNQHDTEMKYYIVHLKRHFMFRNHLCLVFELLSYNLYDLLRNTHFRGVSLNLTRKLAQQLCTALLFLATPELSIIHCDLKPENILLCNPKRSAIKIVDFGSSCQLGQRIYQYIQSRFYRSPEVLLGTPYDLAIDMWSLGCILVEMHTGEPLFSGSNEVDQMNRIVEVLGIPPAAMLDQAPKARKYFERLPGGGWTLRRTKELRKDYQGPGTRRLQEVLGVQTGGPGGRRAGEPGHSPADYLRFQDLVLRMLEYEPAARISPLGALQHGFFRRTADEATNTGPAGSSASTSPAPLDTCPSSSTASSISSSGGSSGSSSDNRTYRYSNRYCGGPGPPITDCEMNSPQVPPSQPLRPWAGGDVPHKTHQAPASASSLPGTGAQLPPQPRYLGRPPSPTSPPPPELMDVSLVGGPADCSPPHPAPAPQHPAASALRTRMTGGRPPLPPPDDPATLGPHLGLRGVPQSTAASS

Row | SMILES | IC50 [1] [nM] | IC50 [2] [nM] | further results
1 | Brc1cnc2[nH]nc(-c3ccsc3)c2c1 | 736 | – | –
2 | COc1ncc(-c2n[nH]c3ncc(Br)cc23)cn1 | 141 | – | –
3 | COc1ccc(-c2n[nH]c3ncc(Nc4ccccc4)cc23)cc1 | 188 | 365 | –
4 | Brc1cnc2[nH]nc(-c3cncnc3)c2c1 | 4040 | 92 | –
5 | Nc1cccc(-c2n[nH]c3ncc(Br)cc23)c1 | 635 | – | –
6 | Brc1cnc2[nH]nc(-c3ccccc3)c2c1 | 2040 | – | –
7 | Oc1ccc(-c2n[nH]c3ncc(-c4ccc(O)c(O)c4)cc23)cc1 | – | – | Activity (SW-620 [3]): Active; IC50 (SW-620 [4]): 3970 nM; IC50 (DLD-1 [5]): 2450 nM; IC50 (LS174T): 37500 nM; IC50 (RKO): 1100 nM; IC50 (SW480 [6]): 4130 nM; Activity (SW-620 [7]): Active; IC50 (HT-29): 10900 nM; IC50 (COLO 205): 6220 nM; Activity (SW480 [8]): Active; IC50 (HCT-15): 20100 nM; Activity (SW480 [9]): Active; IC50 (LoVo): 19100 nM; Activity (Colon cancer cell line): Active; Activity (SW-620 [10]): Active; IC50 (HCT-116 [11]): 1570 nM; Activity (HCT-116 [12]): Active; Activity (DLD-1 [13]): Active; Activity (SW480 [14]): Active
8 | COc1ccc(-c2n[nH]c3ncc(Nc4cc(C(F)(F)F)cc(C(F)(F)F)c4)cc23)cc1 | 1270 | 3550 | –
9 | CC(=O)Nc1cccc(-c2n[nH]c3ncc(Br)cc23)c1 | 257 | 638 | –
10 | Brc1cnc2[nH]nc(-c3ccc4cc[nH]c4c3)c2c1 | 615 | – | –
11 | COc1cccc(-c2n[nH]c3ncc(Nc4cccc(OCc5ccccc5)c4)cc23)c1 | 3680 | > 5000 | –
12 | c1ccc(-c2cnc3[nH]nc(-c4ccccc4)c3c2)cc1 | > 5000 | > 5000 | –
13 | CC(=O)Nc1ccc(-c2n[nH]c3ncc(Br)cc23)cc1 | 568 | 1110 | –
14 | COc1cccc(-c2n[nH]c3ncc(Nc4cccc(O)c4)cc23)c1 | 191 | 950 | –
15 | O=C(O)c1ccc(-c2n[nH]c3ncc(Br)cc23)cc1 | 1050 | – | –
16 | COc1cccc(-c2n[nH]c3ncc(Br)cc23)c1 | > 5000 | – | –
17 | O=[N+]([O-])c1cccc(-c2n[nH]c3ncc(Br)cc23)c1 | > 5000 | – | –
18 | COc1cccc(-c2n[nH]c3ncc(Nc4ccccc4)cc23)c1 | 575 | 2820 | –
19 | O=[N+]([O-])c1ccc(-c2n[nH]c3ncc(Br)cc23)cc1 | > 5000 | – | –
20 | COc1ccc(-c2n[nH]c3ncc(Nc4cccc(OCc5ccccc5)c4)cc23)cc1 | 309 | 309 | –
21 | COc1ccc(-c2cnc3[nH]nc(-c4cccc(NC(C)=O)c4)c3c2)cc1OC | 287 | 632 | –
22 | COc1ncc(-c2n[nH]c3ncc(-c4ccc(OC)c(OC)c4)cc23)cn1 | 167 | 299 | –

Second part, led by results:

Row | IC50 [1] [nM] | IC50 [2] [nM] | SMILES | further results
23 | 54 | – | COc1ccc(-c2n[nH]c3ncc(Br)cc23)cc1 | –
24 | 39 | 213 | Oc1cccc(-c2cnc3[nH]nc(-c4cccc(O)c4)c3c2)c1 | –
25 | 2 | – | COc1ccc(-c2n[nH]c3ncc(-c4ccc(NC(N)=O)cc4)cc23)cc1 | –
26 | 15 | – | COc1ncc(-c2n[nH]c3ncc(-c4ccc(O)c(O)c4)cc23)cn1 | –
27 | 6 | 5 | Oc1ccc(-c2cnc3[nH]nc(-c4ccc(O)cc4)c3c2)cc1 | –
28 | 97 | 75 | COc1ccc(-c2n[nH]c3ncc(-c4ccc(OC)c(OC)c4)cc23)cc1 | –
29 | 10 | – | NC(=O)Nc1ccc(-c2cnc3[nH]nc(-c4ccc(O)cc4)c3c2)cc1 | –
30 | 13 | – | CC(=O)Nc1ccc(-c2cnc3[nH]nc(-c4ccc(O)cc4)c3c2)cc1 | –
31 | 7 | 8 | COc1ccc(-c2n[nH]c3ncc(-c4ccc(NC(C)=O)cc4)cc23)cc1 | –
32 | 31 | 33 | COc1ccc(-c2n[nH]c3ncc(Nc4cccc(O)c4)cc23)cc1 | –
33 | 87 | 56 | Oc1ccc(-c2n[nH]c3ncc(Br)cc23)cc1 | –
34 | 56 | 44 | Oc1ccc(-c2cnc3[nH]nc(-c4ccccc4)c3c2)cc1 | –
35 | 29 | 24 | CC(=O)Nc1cccc(-c2n[nH]c3ncc(-c4ccc(O)c(O)c4)cc23)c1 | –
36 | 121 | – | Brc1cnc2[nH]nc(-c3cnn(Cc4ccccc4)c3)c2c1 | –
37 | 5 | – | CS(=O)(=O)Nc1ccc(-c2cnc3[nH]nc(-c4ccc(O)cc4)c3c2)cc1 | –
